From ChEMBL document CHEMBL5356941, “Synthesis, activity and metabolic stability of propan-2-one substituted tetrazolylalkanoic acids as dual inhibitors of cytosolic phospholipase A2α and fatty acid amide hydrolase” (RSC Med Chem, 2023)
In brackets after ≈: the same amount, converted by molar mass.

Experiments:
[1] = Inhibition of porcine platelets cPLA2 alpha using 1-stearoyl-2-arachidonoyl-sn-glycero-3-phosphocholine as substrate incubated for 60 mins by RP-HPLC analysis; design: species or system Sus scrofa
Outline: (§1)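 Stopped with acetonitrile/methanol/0.1 M EDTA containing internal standard and NDGA; released arachidonic acid measured by RP-HPLC, UV 200 nm, after online SPE, with vs without compound. IC50s are means of at least two independent determinations.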

[2] = target: T1, Fatty-acid amide hydrolase 1 (Rattus norvegicus, UniProt P97612); assay: Inhibition of rat brain microsome FAAH using N-(2-hydroxyethyl)-4-pyren-1-ylbutanamide as substrate incubated for 60 mins by RP-HPLC analysis; assay type: microsomes
T1 sequence (P97612 whole entry): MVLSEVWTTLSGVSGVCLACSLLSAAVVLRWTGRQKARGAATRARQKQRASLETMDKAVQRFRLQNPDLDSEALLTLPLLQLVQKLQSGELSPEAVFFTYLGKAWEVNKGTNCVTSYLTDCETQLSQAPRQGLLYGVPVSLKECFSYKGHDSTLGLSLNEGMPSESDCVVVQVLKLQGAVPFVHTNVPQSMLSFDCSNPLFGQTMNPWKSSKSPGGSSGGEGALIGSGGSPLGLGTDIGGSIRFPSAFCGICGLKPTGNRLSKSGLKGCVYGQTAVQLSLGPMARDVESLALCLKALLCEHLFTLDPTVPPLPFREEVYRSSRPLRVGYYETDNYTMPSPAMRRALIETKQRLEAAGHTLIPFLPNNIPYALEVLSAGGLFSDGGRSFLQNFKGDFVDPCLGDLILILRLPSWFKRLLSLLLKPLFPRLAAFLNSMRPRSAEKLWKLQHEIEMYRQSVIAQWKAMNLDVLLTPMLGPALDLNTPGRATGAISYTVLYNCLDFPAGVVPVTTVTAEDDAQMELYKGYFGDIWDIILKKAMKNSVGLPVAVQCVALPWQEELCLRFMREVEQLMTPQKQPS

[3] = Lipophilicity, logP of compound by RP-HPLC analysis; assay type: physicochemical
[4] = Aqueous solubility of the compound in PBS at pH 7.4 incubated for 20 hrs by RP-HPLC analysis; assay type: physicochemical; settings: buffer, pH 7.4, 20 h
Outline: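 Thermodynamic solubility: 1 mg test compound in 2 mL PBS (0.01 M, pH 7.4), bath-sonicated 10 min, shaken 20 h at room temperature, centrifuged; acetonitrile added to an aliquot of clear supernatant and dissolved compound quantified by reversed-phase HPLC with UV at 240 nm.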

[5] = Metabolic stability in rat liver S9 fraction assessed as parent compound remaining at 20 uM after 30 mins in presence of NADPH by RP-HPLC analysis; assay type: ADME, subcellular; settings: read-out: Stability
Outline: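 Compounds (final 20 μM) incubated aerobically with rat liver S9 fraction with or without NADPH (final 1 mM); stopped after 30 min. Percent parent remaining measured by reversed-phase HPLC with UV or MS detection; means of independent duplicates.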

[6] = target: T2, Cytosolic phospholipase A2 (Homo sapiens, UniProt P47712); assay: Inhibition of cPLA2 alpha (unknown origin)
T2 sequence (P47712 whole entry): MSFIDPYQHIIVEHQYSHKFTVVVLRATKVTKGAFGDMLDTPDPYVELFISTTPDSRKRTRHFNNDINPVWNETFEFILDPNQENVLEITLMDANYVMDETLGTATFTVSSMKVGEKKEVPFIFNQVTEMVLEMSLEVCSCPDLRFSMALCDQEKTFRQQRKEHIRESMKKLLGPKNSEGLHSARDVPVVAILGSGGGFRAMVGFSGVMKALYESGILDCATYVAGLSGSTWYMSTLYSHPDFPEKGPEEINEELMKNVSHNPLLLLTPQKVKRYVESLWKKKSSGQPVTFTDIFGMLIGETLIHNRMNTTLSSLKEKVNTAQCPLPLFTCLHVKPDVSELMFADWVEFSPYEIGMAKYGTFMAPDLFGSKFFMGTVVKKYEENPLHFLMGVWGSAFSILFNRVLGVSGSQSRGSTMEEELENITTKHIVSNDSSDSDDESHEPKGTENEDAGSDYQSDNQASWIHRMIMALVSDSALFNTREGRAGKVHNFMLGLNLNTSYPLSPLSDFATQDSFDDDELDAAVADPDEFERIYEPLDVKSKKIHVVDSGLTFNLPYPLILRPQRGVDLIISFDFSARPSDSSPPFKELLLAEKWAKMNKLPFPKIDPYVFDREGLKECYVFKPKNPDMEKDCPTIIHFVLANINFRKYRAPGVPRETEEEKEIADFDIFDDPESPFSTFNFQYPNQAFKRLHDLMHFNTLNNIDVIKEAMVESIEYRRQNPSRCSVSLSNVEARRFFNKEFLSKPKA
Outline: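 Stopped with acetonitrile/methanol/0.1 M EDTA containing internal standard and NDGA. Released arachidonic acid quantified by reversed-phase HPLC, UV 200 nm, after online SPE; IC50 as mean of ≥2 independent determinations.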

[7] = target: T3, Fatty-acid amide hydrolase 1 (Rattus norvegicus) (UniProt P97612); assay: Inhibition of rat brain microsome FAAH at 10 uM using N-(2-hydroxyethyl)-4-pyren-1-ylbutanamide as substrate incubated for 60 mins by RP-HPLC analysis relative to control; assay type: microsomes
T3 sequence (whole entry): T1 sequence (P97612 whole entry)
Outline: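 Rat brain microsomes incubated with N-(2-hydroxyethyl)-4-pyren-1-ylbutanamide (final 100 μM) in PBS containing 0.20% Triton X-100. Reaction stopped after 60 min with acetonitrile/methanol containing 6-pyren-1-ylhexanoic acid as internal standard; released 4-pyren-1-ylbutanoic acid quantified by reversed-phase HPLC with fluorescence detection, with vs without compound. IC50s are means of at least two independent determinations.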

[8] = test system: Platelet; assay: Inhibition of porcine platelets cPLA2 alpha at 10 uM using 1-stearoyl-2-arachidonoyl-sn-glycero-3-phosphocholine as substrate incubated for 60 mins by RP-HPLC analysis relative to control; assay type: cell-based; settings: Sus scrofa; outline: as §1

CCCCc1ccc(OCC(=O)Cn2nnc(CCC(=O)O)n2)cc1
IC50 [1]: 260 nM | IC50 [2]: 27 nM | logP [3]: 3

CCCCCCOc1ccc(OC(C)C(=O)Cn2nnc(CCC(=O)O)n2)cc1 (stereo not drawn)
IC50 [1]: 190 nM | IC50 [2]: 34 nM

COc1ccc2c(c1)c(CC(=O)O)c(C)n2C(=O)c1ccc(Cl)cc1 [INDOMETHACIN]
solubility [4]: 246 µg/mL (≈ 688 µM)

CC(Oc1ccc(Oc2ccccc2)cc1)C(=O)Cn1nnc(CCCC(=O)O)n1 (stereo not drawn)
IC50 [1]: 730 nM | IC50 [2]: 43 nM | remaining at 0.5 h, 20 µM [5]: < 5%

CC(C)Cc1ccc(C(C)C(=O)O)cc1 (stereo not drawn) [IBUPROFEN]
logP [3]: 3.2

CCCCCCCCCCOc1ccc(OCC(=O)COc2ccc(C(=O)O)cc2)cc1
IC50 [6]: 7 nM

O=C(O)CCc1nnnn1CC(=O)COc1ccc(Oc2ccccc2)cc1
IC50 [1]: 3000 nM | IC50 [2]: 2100 nM | remaining at 0.5 h, 20 µM [5]: 52%

CCCCCCOc1ccc(OCC(=O)C(C)n2nnc(CCCC(=O)O)n2)cc1 (stereo not drawn)
IC50 [1]: 250 nM | IC50 [2]: 750 nM

CCCCCCCCc1ccc(OCC(=O)Cn2ccc3cc(C(=O)O)ccc32)cc1
IC50 [6]: 24 nM

O=C(O)CCc1cn(CC(=O)COc2ccc(Oc3ccccc3)cc2)nn1
IC50 [1]: 850 nM | IC50 [2]: 130 nM | remaining at 0.5 h, 20 µM [5]: < 5%

CCCCCCOc1ccc(OCC(=O)Cn2nnc(CCC(=O)O)n2)cc1
IC50 [1]: 47 nM | IC50 [2]: 32 nM | logP [3]: 3.7

CC(Oc1ccc(Oc2ccccc2)cc1)C(=O)Cn1nnc(CCC(=O)O)n1 (stereo not drawn)
IC50 [1]: 540 nM | IC50 [2]: 44 nM | remaining at 0.5 h, 20 µM [5]: < 5%

CCCCCCOc1ccc(OCC(=O)C(C)n2nnc(CCC(=O)O)n2)cc1 (stereo not drawn)
IC50 [1]: 180 nM | IC50 [2]: > 10000 nM | inhibition [7]: 31%

O=C(O)CCCc1nnn(CC(=O)COc2ccc(Oc3ccccc3)cc2)n1
IC50 [1]: 280 nM | IC50 [2]: 54 nM | remaining at 0.5 h, 20 µM [5]: < 5%

O=C(O)CCCc1nnnn1CC(=O)COc1ccc(Oc2ccccc2)cc1
IC50 [1]: 3300 nM | IC50 [2]: 170 nM | remaining at 0.5 h, 20 µM [5]: 36%

CCCCCCc1ccc(OCC(=O)Cn2nnc(CCC(=O)O)n2)cc1
IC50 [1]: 36 nM | IC50 [2]: 23 nM | logP [3]: 4.2

O=C(O)CCc1nnn(CC(=O)C2CCc3cc(-c4ccccc4)ccc3O2)n1 (stereo not drawn)
IC50 [1]: > 10000 nM | IC50 [2]: 94 nM | remaining at 0.5 h, 20 µM [5]: < 5% | inhibition [8]: 34%

CC(Oc1ccc(Oc2ccccc2)cc1)C(=O)Cn1nnnc1CCCC(=O)O (stereo not drawn)
IC50 [1]: 4800 nM | IC50 [2]: 170 nM | remaining at 0.5 h, 20 µM [5]: 71%

CCCCCCOc1ccc(OC(C)C(=O)Cn2nnc(CCCC(=O)O)n2)cc1 (stereo not drawn)
IC50 [1]: 500 nM | IC50 [2]: 34 nM

CC(Oc1ccc(Oc2ccccc2)cc1)C(=O)Cn1cc(CCC(=O)O)nn1 (stereo not drawn)
IC50 [1]: 3100 nM | IC50 [2]: 170 nM | remaining at 0.5 h, 20 µM [5]: 29%

O=C(O)CCc1nnn(CC(=O)COc2ccc(Oc3ccccc3)cc2)n1
IC50 [1]: 170 nM | IC50 [2]: 54 nM | logP [3]: 2.2 | remaining at 0.5 h, 20 µM [5]: < 5%

CCCCCCCCc1ccc(OCC(=O)Cn2nnc(CCC(=O)O)n2)cc1
IC50 [1]: 19 nM | logP [3]: 5.5

CC(Oc1ccc(Oc2ccccc2)cc1)C(=O)Cn1nnnc1CCC(=O)O (stereo not drawn)
IC50 [1]: > 10000 nM | IC50 [2]: 880 nM | remaining at 0.5 h, 20 µM [5]: 86% | inhibition [8]: 39%

CC(C)CCCOc1ccc(OCC(=O)Cn2nnc(CCC(=O)O)n2)cc1
IC50 [1]: 45 nM | IC50 [2]: 32 nM | logP [3]: 3.6
